Results on 1 compound are retold here after ChEMBL document CHEMBL4334451, “Natural Alkaloid Berberine Activity against Pseudomonas aeruginosa MexXY-Mediated Aminoglycoside Resistance: In Silico and in Vitro Studies” (J Nat Prod, 2019).

Assay type in all cases: protein-complex assay
The target in test [1] is T1, MexXY/OprM (Pseudomonas aeruginosa (strain ATCC 15692 / DSM 22644 / CIP 104116 / JCM14847 / LMG 12228 / 1C / PRS 101 / PAO1)) (UniProt Q51487+Q9ZNG9+Q9ZNG8). Put plainly: Inhibition of MexXY/OPRM in Pseudomonas aeruginosa PA14 assessed as reduction in bacterial resistance to tobramycin by measuring tobramycin MIC at 80 ug/ml incubated for 24 to 48 hrs by broth microdilution method (reference value: 0.125 ug/ml). Summed up: (§1)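 Broth microdilution per CLSI, with P. aeruginosa ATCC 27853 as reference strain, in 2-fold dilution series. Plates were incubated at 37°C and read for visible growth at 24 and 48 h. Berberine stock was in 50% DMSO/50% methanol, with final DMSO kept near 1%. Berberine was tested at 10–320 µg/ml, alone or at a fixed level with serial tobramycin.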
A general note: Broth dilution looks for growth in wells or tubes with falling amounts of substance.

In test [2] the target is T1, MexXY/OprM (Pseudomonas aeruginosa (strain ATCC 15692 / DSM 22644 / CIP 104116 / JCM14847 / LMG 12228 / 1C / PRS 101 / PAO1)). Put plainly: Inhibition of MexXY/OPRM in Pseudomonas aeruginosa C103 assessed as reduction in bacterial resistance to tobramycin by measuring tobramycin MIC at 80 ug/ml incubated for 24 to 48 hrs by broth microdilution method (reference value: 4 ug/ml).

Test [3] has the same target. In words: Inhibition of MexXY/OPRM in Pseudomonas aeruginosa C104 assessed as reduction in bacterial resistance to tobramycin by measuring tobramycin MIC at 80 ug/ml incubated for 24 to 48 hrs by broth microdilution method (reference value: 32 ug/ml).
Test [4] shares this target. In words: Inhibition of MexXY/OPRM in Pseudomonas aeruginosa C95 assessed as reduction in bacterial resistance to tobramycin by measuring increase in tobramycin-mediated bactericidal activity at 80 ug/ml in presence of 1XMIC to 2XMIC tobramycin measured after 2 hrs by Time-kill curve analysis.
Test [5] has the same target. Put plainly: Inhibition of MexXY/OPRM in Pseudomonas aeruginosa C93 assessed as bacterial growth up to 320 ug/ml incubated for 24 to 48 hrs by broth microdilution method. Summed up:
as §1

Test [6] shares this target. Put plainly: Inhibition of MexXY/OPRM in Pseudomonas aeruginosa C84 assessed as reduction in bacterial resistance to tobramycin by measuring fold reduction in tobramycin MIC at 80 ug/ml incubated for 24 to 48 hrs by broth microdilution method. Summed up:
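Tobramycin MIC by CLSI broth microdilution at 37°C, read at 24 and 48 h, with and without a fixed berberine concentration selected from checkerboard assays. Berberine stock was in 50% DMSO/50% methanol, final DMSO about 1%. A 2-fold decrease in tobramycin MIC was scored as synergy.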

Activity calls are given as the source filed them. No cut-off for these calls is given here.

`COc1ccc2cc3[n+](cc2c1OC)CCc1cc2c(cc1-3)OCO2` [BERBERINE]: the MIC in test [1] is 0.125 µg/mL; in test [2], 4 µg/mL; in test [3], 8 µg/mL. The inhibition result in test [4] is “Active”. Further, in test [5], the inhibition result was “inactive”. Besides, the fold change (FC) in test [6] is greater than 2.
